Measurements as given in article PMC5569452 (Iranian Journal of Basic Medical Sciences, 2017).
Where a name gives a salt, the structure may show the parent alone.

What was measured:
[1] = system: isolated rat atria; test: Spontaneously beating isolated rat atria, atria contraction force
[2] = system: isolated rat atria; test: Spontaneously beating isolated rat atria, atria contraction rate; conditions: for ACR increase, percentage over the base line: compound alone, 100 μM; for isoprenaline-induced ACR in presence of compound: isoprenaline 10^-6 M + compound 10^-4 M
Summary of the method: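 Male Wistar rats (250-350 g) given reserpine 5 mg/kg i.p. 24 hr before euthanasia; thiopental 80 mg/kg i.p. anaesthesia. Whole atria hung at ~0.5 g resting tension in Krebs-Henseleit (95% O2/5% CO2, 37 °C, pH 7.4), equilibrated 30 min. Solvent or test compound (10 or 100 μM) added; after 20 min, cumulative isoprenaline. Contractions counted per minute; % increase over baseline; mean ± SEM, 5-6 experiments.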

[3] = target: PDE3A (Homo sapiens, UniProt Q14432); test: PDE assay kit; assay type: biochemical
[4] = Cont: solvent + 1 μM isoprenaline (isoprenaline alone)
[5] = compound 100 μM, cumulative isoprenaline

Sequence of PDE3A (Q14432 whole entry): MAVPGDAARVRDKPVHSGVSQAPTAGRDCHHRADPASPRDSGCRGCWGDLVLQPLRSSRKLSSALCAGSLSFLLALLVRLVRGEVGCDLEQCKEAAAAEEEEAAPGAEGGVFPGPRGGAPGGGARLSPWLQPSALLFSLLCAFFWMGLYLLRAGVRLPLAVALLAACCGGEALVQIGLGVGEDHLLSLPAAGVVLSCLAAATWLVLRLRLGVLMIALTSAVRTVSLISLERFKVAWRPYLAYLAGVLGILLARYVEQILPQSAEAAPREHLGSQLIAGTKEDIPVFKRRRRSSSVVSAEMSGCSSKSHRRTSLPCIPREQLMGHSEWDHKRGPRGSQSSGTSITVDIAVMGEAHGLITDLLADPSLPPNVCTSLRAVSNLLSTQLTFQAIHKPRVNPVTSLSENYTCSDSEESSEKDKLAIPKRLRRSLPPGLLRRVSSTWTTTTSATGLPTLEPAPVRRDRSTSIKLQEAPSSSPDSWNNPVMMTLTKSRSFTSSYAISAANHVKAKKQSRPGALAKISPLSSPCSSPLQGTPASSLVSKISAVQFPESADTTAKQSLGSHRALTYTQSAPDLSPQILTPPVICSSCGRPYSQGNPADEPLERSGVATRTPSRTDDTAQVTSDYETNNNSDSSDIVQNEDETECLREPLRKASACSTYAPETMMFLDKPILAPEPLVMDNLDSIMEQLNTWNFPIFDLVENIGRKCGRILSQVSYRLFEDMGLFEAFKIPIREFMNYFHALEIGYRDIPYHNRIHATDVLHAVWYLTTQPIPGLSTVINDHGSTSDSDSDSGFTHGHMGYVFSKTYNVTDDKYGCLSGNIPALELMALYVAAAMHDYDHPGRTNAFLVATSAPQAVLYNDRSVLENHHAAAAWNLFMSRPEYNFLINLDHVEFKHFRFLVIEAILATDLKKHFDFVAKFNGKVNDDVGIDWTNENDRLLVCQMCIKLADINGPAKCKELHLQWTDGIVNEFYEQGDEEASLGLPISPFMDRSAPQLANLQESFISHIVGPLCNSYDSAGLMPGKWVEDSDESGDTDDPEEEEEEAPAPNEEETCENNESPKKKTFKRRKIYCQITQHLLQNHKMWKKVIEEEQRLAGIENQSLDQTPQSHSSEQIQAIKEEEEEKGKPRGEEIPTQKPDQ

CN(C(=O)CCCOc1ccc2[nH]c(=O)ccc2c1)C1CCCCC1 [cilostamide, 4-(1,2-dihydro-2-oxoquinolin-6-hydroxy)-N-cyclohexyl-N-methylbutanamide]
maximum ACFmax in combination with isoprenaline ([1]; compound + isoprenaline 3×10^-6 M): 25±5 % HSBL
maximum ACFmin in combination with isoprenaline ([1]; compound + isoprenaline 10^-6 M): 39 ±7 % HDBL
potentiation of the effect of isoprenaline on ACF ([1]; compound added 20 min before isoprenaline): about 2.86 fold
ACFmax within 20 min ([1]; compound alone, 100 μM, 20 min): 11±6 % HSBL
ACFmin within 20 min ([1]; compound alone, 100 μM, 20 min): 16±6 % HDBL
ACFmax at the beginning of adding the compound ([1]; compound alone, 100 μM): 24±9 % HSBL
ACFmin at the beginning of adding the compound (initial decrease) ([1]; compound alone, 100 μM): 9±4 % HDBL
ACR increase, percentage over the base line [2]: 42±10%
isoprenaline-induced ACR in presence of compound [2]: 51±11 % HSBL

CC(C)NCC(O)c1ccc(O)c(O)c1 (stereo not shown) [isoprenaline, isoprenaline hydrochloride]
ACF (% increase baseline) [1, 4]: 14±6 % increase baseline
threshold concentration of ACFmax curve ([1]; isoprenaline alone): 10^-10 M
maximum ACFmax ([1]; isoprenaline alone, 3×10^-8 M): 21 % HSBL
ACF maximum, higher than systolic base line (HSBL) ([1]; isoprenaline alone, 10^-6 M): 14±6 % HSBL
ACFmin, higher than diastolic base line (HDBL) ([1]; isoprenaline alone, 10^-6 M): 10.23±5 % HDBL
threshold concentration for ACF increase ([1]; isoprenaline alone, cumulative concentrations): 10^-10 M
ACR (% increase baseline) [2, 4]: 68±12 % increase baseline
threshold concentration for ACR increase ([2]; isoprenaline alone): 10^-10 M

Cc1cc(=O)[nH]c2ccc(OCCCC(=O)N3CCC(C)CC3)cc12 [mc2, 6-(4-(4-methylpiperidin-1-yl)-4-oxobutoxy)-4-methylquinolin-2(1H)-one]
ACF (% increase baseline) ([1]; 10 μM mc2 + 1 μM isoprenaline): 3±1 % increase baseline
ACF (% increase baseline) ([1]; 100 μM mc2 + 1 μM isoprenaline): 60±5 % increase baseline
ACF reached in 20 min ([1]; compound alone, 100 μM, 20 min): 40±7 % HSBL
ACFmin within 20 min ([1]; compound alone, 100 μM, 20 min): 36±6 % HDBL
ACF change when compound was added (initial) ([1]; compound alone, 100 μM, at addition): -1.76%
ACFmax at the beginning of adding the compound ([1]; compound alone, 100 μM): increased continuously from the beginning
ACFmin at the beginning of adding the compound (initial decrease) ([1]; compound alone, 100 μM): -6 % HDBL
isoprenaline-augmented ACF in presence of compound ([1]; isoprenaline 10^-6 M + compound 10^-5 M): 3±1 % HSBL
ACR (% increase baseline) ([2]; 10 μM mc2 + 1 μM isoprenaline): 50±10 % increase baseline
ACR (% increase baseline) ([2]; 100 μM mc2 + 1 μM isoprenaline): 6±7 % increase baseline
ACR increase, percentage over the base line [2]: did not change
IC50 [3]: 2000 nM

Cc1cc(=O)[nH]c2ccc(OCCCC(=O)N3CCC(O)CC3)cc12 [mc3, 6-(4-(4-hydroxypiperidin-1-yl)-4-oxobutoxy)4-methylquinolin-2(1H)-one]
effect on isoprenaline concentration-response curve (ACF) [1, 5]: did not change
ACF increase, percentage over the base line ([1]; compound alone, 100 μM): did not change
effect on isoprenaline concentration-response curve (ACR) [2, 5]: did not make any significant changes
ACR increase, percentage over the base line [2]: did not change
IC50 [3]: 1000 nM

Cc1cc(=O)[nH]c2ccc(OCCCC(=O)N3CCCC3)cc12 [mc6, 6-(4-oxo-4-(pyrrolidin-1-yl)butoxy)-4-methylquinolin-2(1H)-one]
ACF increase, percentage over the base line ([1]; compound alone, 100 μM): 11±4%
ACR increase, percentage over the base line [2]: 65±6%
isoprenaline-induced ACR in presence of compound [2]: 91±6 % HSBL
